Only some compounds are listed: those with a hit (about 1.8% of all), similar ones and a draw of the others.
M5 PAM = potentiates acetylcholine response at human M5 receptor. P08912. CHO-K1 hM5, Fluo-8 calcium, ACh EC20 PAM; 0% = ACh EC20, 100% = ACh EC100. activation, % at 3 µM. actives 0.3% (n = 360,000). AID 624038;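 active = activation above the run cutoff, the mean activation of all test compounds plus 3 SD, cut at about 18% in these data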
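Assay system: CHO-K1 hM5 cells / Incubation: Fluo-8 loading 80 min at 37 °C plus 30 min room temperature / Technique: Fluo-8 calcium dye fluorescence, kinetic read / Repeats: single replicate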
CHRM5 agonist = agonists of human muscarinic M5 receptor (CHRM5). activation, % at 3 µM. actives 0.19% (n = 360,000). CHO-K1 hM5 cells, Fluo-8 calcium fluorescence; 0% DMSO wells, 100% maximal acetylcholine response. P08912;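 active = activation above the run's mean over test compounds plus 3 SD, cut at about 23% in these data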;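 also: signal is peak over basal fluorescence ratio across the kinetic read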
M4 PAM = positive allosteric modulators of human muscarinic M4 receptor. activation, % at 3 µM. actives 0.4% (n = 360,000). AID 624126. P08173. CHO-K1 hM4/Gqi5, Fluo-8 calcium fluorescence, ACh EC20; 0% = ACh EC20, 100% = maximal ACh;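 active = activation above its plate's cutoff, the mean activation of sample wells plus 3 SD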
Target sequence (P08173 whole entry, looked up): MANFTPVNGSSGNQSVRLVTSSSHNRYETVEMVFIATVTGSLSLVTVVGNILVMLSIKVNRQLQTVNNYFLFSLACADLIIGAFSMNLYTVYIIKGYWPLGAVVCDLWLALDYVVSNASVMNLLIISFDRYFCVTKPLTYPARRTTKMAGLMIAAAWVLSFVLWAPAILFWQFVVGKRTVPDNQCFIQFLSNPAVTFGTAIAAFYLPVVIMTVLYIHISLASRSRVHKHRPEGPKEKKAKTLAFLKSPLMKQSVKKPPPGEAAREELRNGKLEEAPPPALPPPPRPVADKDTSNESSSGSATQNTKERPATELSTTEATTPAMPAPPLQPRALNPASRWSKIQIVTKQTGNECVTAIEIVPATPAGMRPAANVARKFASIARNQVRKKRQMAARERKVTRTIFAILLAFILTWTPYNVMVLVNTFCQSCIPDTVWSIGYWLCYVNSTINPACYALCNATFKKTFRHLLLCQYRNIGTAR
M4 ag = agonists of human muscarinic M4 receptor (CHRM4); CHO-K1 hM4/Gqi5, Fluo-8 calcium fluorescence; vehicle 0%, full acetylcholine response 100%; activation, % at 3 µM; actives 0.14% (n = 360,000); AID 624127;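 active = activation above the run mean over all test wells plus 3 SD, cut at about 32% in these data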;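 also: peak over basal fluorescence ratio per well then scaled between controls; 0% = DMSO wells and 100% = acetylcholine at EC100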
M4 antag = CHRM4 antagonism in calcium assay. actives 0.73% (n = 360,000). CHO-hM4 cells, ACh EC80, Fluo-8 calcium fluorescence. inhibition, % at 3 µM;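 active = inhibition above its plate's cutoff, the mean inhibition of sample wells plus 3 SD, cut at about 27% in these data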;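 also: 0% = acetylcholine EC80 with DMSO and 100% = DMSO without agonist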
M5 antag = CHRM5 antagonism in calcium assay; CHO-hM5 cells, Fluo-8 calcium fluorescence, ACh EC80; inhibition, % at 3 µM; actives 0.59% (n = 360,000); AID 624040;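 active = inhibition above a per-plate cutoff, the mean of that plate's test compounds plus 3 SD, cut at about 27% in these data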;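 also: 0% = acetylcholine EC80 with DMSO and 100% = DMSO without agonist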
* = called active by the depositor.

SMILES	M5 PAM	CHRM5 agonist	M4 PAM	M4 ag	M4 antag	M5 antag
CCN(CC)CCOC(=O)C(c1ccccc1)C1CCCCC1 (stereo not given)	-19	-1	-19	1	100*	99*
CC1(C)Oc2ccc3ccc(=O)oc3c2/C(=C/NNC(N)=S)C1=O	2	-3	-3	2	-8	-2
CC1(C(=O)Nc2cccc(NS(C)(=O)=O)c2)Cc2c(-c3cccc(C(N)=O)c3)ccnc2O1 (stereo not given)	0	0	3	0	-7	-2
CCN1/C(=c2/s/c(=C3/C(=O)N(c4ccccc4)N=C3C)n(CC)c2=O)C=Cc2ccccc21	1	2	-6	1	-1	12
COc1cc(/C=C/C(=O)c2ccc3c(c2)OCO3)cc(Cl)c1O	-15	50*	-27	125*	32*	33*
Cc1cc(C)c(OCCOCCN2CCCC2)c(C)c1	2	-12	-17	1	-1	8
CCCC(=O)Nc1ccc(-c2csc(NNC(C)=O)n2)cc1	21*	5	15	0	-9	-12
CC(=O)Nc1ccc2c(c1)CCc1ccccc1-2	1	0	0	3	-20	-2
CC(Oc1ccc(Br)cc1)C(=O)Nc1ccc(S(=O)(=O)NC2=NCCCCC2)cc1 (stereo not given)	-10	29*	-5	39*	-4	18
O=C(Nc1nc2ccc(S(=O)(=O)N3CCCCC3)cc2s1)C1CCCO1 (stereo not given)	0	2	34*	3	12	4
CN(C)CCCN1c2ccccc2CCc2ccccc21	-19	-2	-17	2	70*	80*
CN(C)c1ccc(-c2csc(C(O)c3ccc(F)c(F)c3)n2)cc1 (stereo not given)	-18	50*	-15	102*	46*	37*
CN1CCN(c2ncnc3c2ncn3[C@H]2CN(Cc3ccc(C(=O)O)cc3)C[C@@H](CO)O2)CC1	-6	-1	18*	1	-19	1
CC(NC(=O)c1ccc2c(=O)n3c(nc2c1)CCCCC3)c1ccccc1 (stereo not given)	-6	1	0	6	7	4
CC(=O)c1c(N2CCN(c3ccccc3)CC2)nc(=S)n(-c2ccccc2)c1C	4	-7	-9	1	1	-4
COc1ccc(-c2cc(C(=O)Nc3cc(C)nn3-c3ccccc3)no2)cc1	-5	1	18*	0	-2	-1
CC1CCc2c(nc3nc[nH]n3c2=O)C1 (stereo not given)	4	2	14	-1	9	-9
COc1ccc(CN(CC(=O)NCc2ccc(F)cc2)C(=O)CCC(=O)Nc2ccccn2)cc1	-3	1	2	3	0	10
COc1cccc(CNC(=O)CCCn2ncn3c(cc4occc43)c2=O)c1	-9	-1	-2	1	0	12
Cc1cc(C)c(C)c(S(=O)(=O)N2CCNC(=O)C2)c1C	-3	1	2	1	-10	8
Cc1ccccc1C(=O)NC1CC2CCCC(C1)N2CC(C)C (stereo not given)	-9	-1	-11	-1	27*	8
O=[N+]([O-])c1cc(C(F)(F)F)cc([N+](=O)[O-])c1NCCNC(=S)Nc1ccc(Cl)c(Cl)c1	-25	10	-11	15	31*	35*
CCOCCc1nnc(NC(=O)Cc2ccccc2)s1	5	3	12	-1	0	-5
COCC(C)NC(=O)c1ccc(CN2CCc3ccccc3C2)cc1 (stereo not given)	-5	-9	-16	1	28*	11
COc1ccc(C(=O)C(C)[n+]2ccc(C)c3ccccc32)cc1[N+](=O)[O-] (stereo not given)	-13	-9	-14	4	27*	4
SMILES	M5 PAM	CHRM5 agonist	M4 PAM	M4 ag	M4 antag	M5 antag
COc1cccc(N2CCN(C(=S)Nc3cc(C)cc(C)c3)CC2)c1	3	1	16	2	-7	-7
CC(=O)c1ccc(O)c(CC=C(C)C)c1	-1	0	1	0	-7	0
C=CCCC(=O)N1C[C@H]2CON(C)[C@H]2C[C@H]1c1cccc(N2CCOCC2)c1	-5	2	-1	0	-2	2
Cc1ccccc1NC(=O)CCC(=O)N/N=C/c1cccnc1	-4	-4	5	1	1	12
c1ccc(CNc2ncnc3sccc23)cc1	-14	5	-4	14	3	40*
CCOC(=O)c1ccc(NC(=O)COC(=O)c2cccc(Oc3ccccc3)c2)cc1	-3	-1	-5	1	-9	-2
CCOc1cc(/C=C2\CN(C)C/C(=C\c3ccc(O)c(OCC)c3)C2=O)ccc1O	-4	0	-2	11	-8	3
CCN(CC)CCNC(=O)Cn1nc(-c2ccc(C)cc2)ccc1=O	5	-2	1	1	11	-4
CCN1C(=O)c2cccc3c(N)ccc(c23)C1=O	-19	104*	-24	317*	44*	27*
O=C(COc1ccc(F)cc1Br)NCc1nnc2ccccn12	-1	0	5	4	-12	1
O=C(CN1C(=O)NC2(CCCCC2)C1=O)N1CCN(c2ncccn2)CC1	10	5	4	2	-8	-10
COc1ccc(OC)c(NC(=O)CSc2nnc3ccc(-c4ccncc4)nn23)c1	2	-14	-19	2	-7	5
CCCCn1c(N)c(N(CCOC)C(=O)Cn2c(=O)oc3ccccc32)c(=O)[nH]c1=O	1	3	3	1	2	1
COc1ccc(CCNc2c(C)c(C)nc3ncnn23)cc1	-23	11	-1	13	6	29*
Cc1cc(OCC(=O)NCCc2ccc(Cl)cc2)c2c(C)cc(=O)oc2c1	19*	-1	11	0	-15	-13
CCCCn1nnnc1C(c1ccnc2ccccc12)N1CCN(C/C=C/c2ccccc2)CC1 (stereo not given)	-22	-8	-14	1	23	37*
NC(=O)c1nsc(C(=O)N(c2ccccc2)C(C(=O)NCc2ccc(F)cc2)c2ccc(O)cc2)c1N (stereo not given)	-9	4	-18	31	31*	14
CCCCCCCCCCn1ccc(=N)cc1	-18	-18	-14	1	38*	14
O=C(NNC(=O)C1CC(=O)N(Cc2ccccc2)C1)c1ccc(F)cc1 (stereo not given)	-4	3	8	1	3	1
